Runt-CBFb FRET = inhibitors of human RUNX1 Runt domain binding to CBFb | hit rate 0.46% among 220,000 | Cerulean-Runt/Venus-CBFb FRET ratio 530/480, 1 h | Q01196+Q13951 | AID 1496 | inhibition, % at 20 µM;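 active = inhibition over about 50% at 20 µM in the single-dose screen, limit read from the data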;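 note: 0% = DMSO wells and 100% = excess unlabeled CBFb competitor control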
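Schedule: protein complex preformed 1 h, compound exposure 1 h, room temperature, dark; test system: Cerulean-labeled Runt domain protein; amount: 100 nM per protein; buffer or medium: Tris 50 mM pH 7.5, KCl, K2SO4, 0.01% BSA; read-out: loss of energy transfer signal; detection: FRET fluorescence; controls: 5 µM unlabeled CBFb as full-inhibition high control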
p97 inhibitor = blocks human p97 ATPase activity; hit rate 0.42% among 220,000; recombinant p97 ATPase, Kinase-Glo ATP luminescence, 3 h; inhibition, % at 8 µM; P55072; in the data active = inhibition above about 15%;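 note: 0% = DMSO vehicle and 100% = wells lacking enzyme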
Runt-SMMHC FRET = blocks binding of human RUNX1 Runt domain to CBFb-SMMHC | Q01196+Q13951 | Cerulean-Runt/Venus-CBFb-SMMHC FRET ratio 530/480, 1 h | inhibition, % at 20 µM | hit rate 0.74% among 220,000 | AID 1434;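 active = mean inhibition across duplicate retests at 20 µM reaching about 50%, limit read from the data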;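 note: 0% = DMSO wells and 100% = wells with excess untagged CBFb-SMMHC; inhibitors lower the FRET ratio by blocking Runt binding to CBFb-SMMHC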
TbHK1 inh = T. brucei hexokinase 1 inhibition; hit rate 0.11% among 220,000; inhibition, % at 10 µM; AID 1430; recombinant TbHK1, G6PDH-coupled NADH A340;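 active = inhibition of 50% or more in the single-dose primary screen; inactive = inhibition below 50%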
RanGTP-Impb inh = disruptors of Ran-importin-beta complex formation – biochemical, FRET, CFP-Ran, YFP-importin-beta, homogeneous, primary screen. cell-free CFP-Ran/YFP-importin-beta FRET ratio. inhibition, % (no concentration beside the values). hit rate 1.1% among 300,000. AID 2216;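 active = more than half of the replicate wells show a fall in the fluorescence ratio signal beyond about 16%, limit read from the data, passing the limit was not always enough; inconclusive = exactly half of the replicate wells pass the set limit; inactive = fewer than half of replicates pass the limit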;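 note: 0% = DMSO wells and 100% = Ran loaded with GDP instead of GTP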
Hck-Nef inh = human Hck-Nef kinase inhibition; P08631; Recombinant Hck-YEEI plus Nef, Z-Lyte FRET kinase assay; inhibition, % at 20 µM; hit rate 0.68% among 220,000; AID 463187;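 active = Hck-Nef kinase inhibition above about 50%, limit read from the data; inactive = inhibition below that limit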;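 note: 0% = DMSO with Hck plus Nef and 100% = Hck alone without Nef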
Target sequence (P08631 whole entry, looked up): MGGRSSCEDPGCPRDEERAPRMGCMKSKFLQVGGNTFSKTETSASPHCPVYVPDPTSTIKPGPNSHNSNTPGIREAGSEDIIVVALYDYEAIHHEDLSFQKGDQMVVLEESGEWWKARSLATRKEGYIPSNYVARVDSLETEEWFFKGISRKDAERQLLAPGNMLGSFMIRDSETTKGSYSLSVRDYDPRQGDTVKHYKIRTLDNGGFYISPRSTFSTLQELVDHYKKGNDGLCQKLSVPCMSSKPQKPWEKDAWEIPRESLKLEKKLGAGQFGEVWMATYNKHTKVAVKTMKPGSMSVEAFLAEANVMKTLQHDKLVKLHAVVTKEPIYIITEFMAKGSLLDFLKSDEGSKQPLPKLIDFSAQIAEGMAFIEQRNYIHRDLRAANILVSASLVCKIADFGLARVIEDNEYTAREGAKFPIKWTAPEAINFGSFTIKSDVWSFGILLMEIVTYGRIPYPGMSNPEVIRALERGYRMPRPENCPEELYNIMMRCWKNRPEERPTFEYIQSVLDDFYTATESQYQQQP
G6PDH counter = inhibits Leuconostoc G6PDH, counter-screen for TbHK1 inhibitors; AID 2516; purified G6PDH, NADH absorbance, 1 h; inhibition, % at 10 µM; hit rate 7% among 210; shares compounds with TbHK1 inh;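 active = at least 50% inhibition in the glucose-6-phosphate dehydrogenase coupled counterscreen; inconclusive = no clear call, values can overlap the other calls; inactive = inhibition below 50%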
TbHK1 rescreen = confirmation of Trypanosoma brucei hexokinase 1 inhibitors; shares compounds with TbHK1 inh; recombinant TbHK1, G6PDH-coupled NADH A340 absorbance; inhibition, % at 10 µM; hit rate 10% among 210; AID 2560;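 active = inhibition of at least 50% in both of the two screening runs; inconclusive = at least 50% in one run, below 50% in the other; inactive = inhibition below 50% in both runs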;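 note: 0% and 100% set by the maximum and minimum signal control wells on each plate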
Numbers without * were called inactive; ? = inconclusive; nt = not tested or not shown; ! = not confirmed by another sample. In the library only some 2.1% were active in any assay of this set; here they are far more common.

SMILES | Runt-CBFb FRET | p97 inhibitor | Runt-SMMHC FRET | TbHK1 inh | RanGTP-Impb inh | Hck-Nef inh | G6PDH counter | TbHK1 rescreen
O=C(C1CCN(S(=O)(=O)c2cccc3nsnc23)CC1)N1CCc2ccccc2C1 | -2 | 8 | 4 | 54* | 3 | 10 | -30 | -19
CCN1C(=O)CSc2ccc(C(=O)NCc3ccco3)cc21 | 1 | 5 | 7 | 0 | 23* | -2 | nt | nt
Cc1nn(-c2ccc(Cl)cc2)c(=O)c2ccccc12 | 2 | 3 | 5 | -4 | -2 | 10 | nt | nt
O=S1(=O)N=C(N2CCOCC2)c2ccccc21 | -2 | -5 | 1 | 57* | 3 | 2 | -9 | -1
O=C(O)C1CCCCC1C(=O)NCCCN1CCOCC1 (stereo unspecified) | -3 | 0 | -1 | 51* | 6 | 5 | -7 | -3
N/C(=N\OC(=O)/C=C/c1ccccc1)c1ccccn1 | 1 | -5 | 0 | -3 | 0 | -48 | nt | nt
CNc1nc(-c2ccccc2)[n+](-c2ccc(C)cc2)s1 | 10 | 6 | 56* | 61* | -1 | -3 | 17 | 85*
O=C(Nc1cccc(S(=O)(=O)NC2=NCCCCC2)c1)c1cc(-c2ccncc2)nc2ccccc12 | 0 | 2 | 3 | -7 | 1 | 41 | nt | nt
Cc1c(NC(=O)CC(=O)Nc2c(C)n(C)n(-c3ccccc3)c2=O)c(=O)n(-c2ccccc2)n1C | 1 | 1 | 2 | 74* | -1 | 12 | -5 | 4
Cc1nn(Cc2ccc(C(=O)NC(C)(C)C)o2)c(C)c1Br | 5 | 2 | 0 | 50* | 1 | -3 | -36 | 32
Cc1ccc(S(=O)(=O)[N-]c2nc3ccccc3nc2-n2cc[n+](CCC(C)C)c2)cc1 | -2 | -2 | 32 | -14 | ? | 17 | nt | nt
Oc1ccccc1/C=N/NC(=S)NC1CC2C=CC1C2 (stereo unspecified) | 3 | 2 | 8 | -16 | 1 | -22 | nt | nt
COc1ccc2nc3c(cc2c1)c(NC(=O)CC(C)C)nn3CC(C)C | nt | nt | nt | nt | 74* | nt | nt | nt
COc1ccc(N(CC(=O)N/N=C/c2ccc(C(=O)O)cc2)S(=O)(=O)c2ccc(NC(C)=O)cc2)cc1 | nt | nt | nt | nt | 3 | nt | nt | nt
Cc1ccc(Nc2nc(N3CCN(C)CC3)nc(N)c2[N+](=O)[O-])cc1C | -3 | 3 | -4 | -29 | -5 | 7 | nt | nt
Cc1cccn2c(=O)c3cc(C(=O)N4CCN(C(=O)c5ccco5)CC4)n(C)c3nc12 | 4 | -2 | 19 | -15 | -2 | 41 | nt | nt
Cc1ccc(S(=O)(=O)N2CCOCC2)cc1C(=O)Nc1ccc2c(c1)CCC2 | -2 | 0 | -2 | 24 | -1 | 1 | nt | nt
CCCn1c(SCC(=O)Nc2ccccc2CC)nnc1C(C)C | 0 | -7 | -1 | 65* | -1 | 4 | 3 | 2
Cc1ccc(/C=C2\CCC3=C2OC(N)=C(C#N)C3c2ccc(C)cc2)cc1 (stereo unspecified) | -31 | 6 | -74 | -8 | -81 | 4 | nt | nt
Cn1c(NNC(=O)c2cccc3ccccc23)cc(=O)n(C)c1=O | 49 | 1 | 93* | -15 | 24* | 6 | nt | nt
COc1ccc(OC)c(C2C(C(=O)Nc3cccnc3)=C(C)NC3=C2C(=O)CCC3)c1 (stereo unspecified) | 3 | 3 | -4 | -14 | -3 | 6 | nt | nt
CCOC(=O)N1CCN(C(=O)C2CCN(S(=O)(=O)N3CCCC3)CC2)CC1 | 1 | 3 | 1 | 58* | 3 | 0 | -6 | 5
Cc1cc2ccccc2c(=O)[nH]1 | -1 | -2 | 1 | -16 | 2 | -2 | nt | nt
Cc1oc(-c2ccccc2F)nc1CSCC(=O)NCc1ccc2c(c1)OCO2 | -1 | 1 | 5 | 61* | -2 | 5 | -21 | 0
Cc1nc2ccn(Cc3ccccc3)c(=O)c2cc1C(=O)N1CCN(c2ccccc2)CC1 | nt | nt | nt | nt | 92* | nt | nt | nt
SMILES | Runt-CBFb FRET | p97 inhibitor | Runt-SMMHC FRET | TbHK1 inh | RanGTP-Impb inh | Hck-Nef inh | G6PDH counter | TbHK1 rescreen
CC1(C)Cc2c(C#N)c(N)sc(=S)c2CO1 | -5 | 1 | -48 | 73* | -1 | 10 | 101* | 68*
COc1cccc(C(=O)COc2ccc(NC(=O)c3ccccc3)cc2)c1 | nt | nt | nt | nt | 1 | nt | nt | nt
N#C/C(=C\c1cccs1)c1nc2ccccc2[nH]1 | 1 | 7 | -3 | -9 | 1 | -4 | nt | nt
O=C1NC(=S)S/C1=C\c1coc2ccccc2c1=O | -2 | 4 | -8 | -17 | 2 | 88* | nt | nt
CC(=O)/C=C(/C)NC(Cc1c[nH]c2ccccc12)C(=O)O (stereo unspecified) | -2 | -1 | -4 | 51*! | 0 | 11 | -17 | -3
CCc1ccc(N(CC(=O)Nc2ccccc2C(=O)N2CCCC2)S(C)(=O)=O)cc1 | nt | nt | nt | nt | 6 | nt | nt | nt
CCCCCCNC(=O)c1c(N)n(/N=C/c2ccco2)c2nc3ccccc3nc12 | nt | -2 | nt | -30 | nt | 22 | nt | nt
O=C(NCC1CCCO1)c1coc2nc3ccccc3nc12 (stereo unspecified) | 2 | 5 | 5 | -18 | 5 | 9 | nt | nt
O=C(Cc1ccccc1)N/N=C/c1cc(Br)cc(Cl)c1O | 28 | 3 | 92* | 3 | 18* | 5 | nt | nt
Cn1nc(C(=O)NCC2CCCO2)c2ccccc2c1=O (stereo unspecified) | 0 | -2 | 1 | 0 | -3 | 0 | nt | nt
O=C(c1cnn(C(=O)c2ccccc2)c1)c1ccccc1O | 0 | -6 | 3 | -16 | 5 | 62* | nt | nt
Nc1cccc2c1C(=O)N(CCOc1ccccc1F)C2=O | nt | nt | nt | nt | 42* | nt | nt | nt
CCOC(=O)CSc1nnc(C)n1N | -2 | -2 | -2 | 2 | 4 | 2 | nt | nt
Cc1ccc(/C=c2\sc3nc(-c4ccccc4Br)nn3c2=O)o1 | 25 | 0 | 1 | 3 | -1 | 6 | nt | nt
CCOc1ccccc1C1c2[nH]c3ccccc3c2C[C@H]2C(=O)N(C3CC3)CC(=O)N12 (stereo partly specified) | nt | nt | nt | nt | 1 | nt | nt | nt
CCOC(=O)CNC(=O)c1sc(NC(=O)c2ccccc2)nc1C | 0 | 4 | 3 | -20 | 2 | 9 | nt | nt
Cc1c(Cl)cccc1N1C(=O)C2ON(c3ccccc3)C(c3cccnc3)C2C1=O (stereo unspecified) | 0 | -1 | 0 | 51* | -1 | 2 | -26 | -9
CCOc1ccc(NC(=O)CSc2nnc(C3CC3)n2C)cc1 | 0 | -2 | 0 | 7 | 4 | 10 | nt | nt
